Sampled rows, rich in hits. Any-hit rate of the full collection: about 2.3%.
TAAR1 antagonist: antagonists of human TAAR1; Q96RJ0; CHO RD-HGA16 TAAR1, Fluo-8 calcium fluorescence, antagonist; inhibition, % at 3 µM; 360,000 tested, 1.5% active;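 active = inhibition above a per-plate cutoff, the mean inhibition of test compounds on that plate plus 3 SD, cut at about 49% in these data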
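Test system: CHO RD-HGA16 cells bearing hTAAR1 | Reagent: β-PEA, EC80 | Compound dosing: 3 µM, single point | Schedule: Dye loading 75 min at 37 °C, then 30 min room temperature | Signal: Calcium fluorescence with Fluo-8 | Evaluation: Percent inhibition of PEA-evoked calcium signal, max/basal emission ratio | Control set: DMSO-only wells and EC80 β-PEA-stimulated wells | Repeats: Singlicate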
TAAR1 agonist: agonists of human TAAR1; Q96RJ0; CHO RD-HGA16 TAAR1, Fluo-8 calcium fluorescence; vehicle wells 0%, saturating PEA agonist 100%; activation, % at 3 µM; 360,000 tested, 0.99% active; AID 624467;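 active = activation above the mean activation of all test compounds in the run plus 3 SD, cut at about 38% in these data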
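Assay system: CHO-derived RD-HGA16 cells with stable Gα16 and human TAAR1; timing: 17-24 h seeding, 75 min 37 °C dye, 30 min RT; read-out: % activation from peak over basal fluorescence ratio, DMSO-to-PEA scaled; measured by: kinetic Fluo-8 calcium fluorescence; benchmarks: low control DMSO, high control PEA (EC100); doses: 3 µM single concentration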
OXTR potentiate: potentiators of human oxytocin receptor; activation, % at 3 µM; P30559; 320,000 tested, 0.061% active; CHO-OTR cells, Fluo-8 calcium fluorescence, potentiator mode; 0% = oxytocin EC15, 100% = EC100;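 active = activation above that plate's cutoff, the mean activation of tested compounds plus 3 SD, cut at about 6.6% in these data, passing the limit was not always enough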
Target sequence (P30559 whole entry, looked up): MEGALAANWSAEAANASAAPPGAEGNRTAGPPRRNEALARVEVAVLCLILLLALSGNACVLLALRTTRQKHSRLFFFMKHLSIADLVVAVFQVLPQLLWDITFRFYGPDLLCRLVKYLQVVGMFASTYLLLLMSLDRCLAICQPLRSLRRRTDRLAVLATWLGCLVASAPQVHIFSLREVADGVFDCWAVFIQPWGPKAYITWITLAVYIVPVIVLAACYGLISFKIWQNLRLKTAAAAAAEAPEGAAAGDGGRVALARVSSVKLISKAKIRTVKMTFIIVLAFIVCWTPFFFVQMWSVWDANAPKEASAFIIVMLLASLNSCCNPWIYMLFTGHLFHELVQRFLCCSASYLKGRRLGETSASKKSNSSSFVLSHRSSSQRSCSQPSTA
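System: human OTR in CHO cells / Also added: sub-maximal oxytocin, roughly EC15 / Control set: EC15 oxytocin low, 75 nM oxytocin high / Schedule: 6 min compound pre-incubation at room temperature, 100 s kinetic read / Compound: single-point 3.0 µM / Replication: singlicate / Technique: Fluo-8 calcium dye fluorescence / Read-out basis: % activation of max/min ratio relative to oxytocin controls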
V1R ag counter: V1a receptor agonism, counter-screen for OXTR agonists | CHO-V1R cells, Fluo-8 calcium fluorescence, agonist mode; 0% DMSO, 100% 3 nM vasopressin | activation, % at 3 µM | 320,000 tested, 0.25% active;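 active = activation above the mean activation of all tested compounds plus 3 SD, per screening run, cut at about 20% in these data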;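 note: signal is peak over basal fluorescence ratio across a 100 second FLIPR read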
OXTR agonist: activates the human oxytocin receptor. P30559. CHO-OTR cells, Fluo-8 calcium fluorescence; normalized: DMSO 0%, oxytocin 100%. activation, % at 3 µM. 320,000 tested, 0.32% active. AID 2435;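 active = activation above the mean of all tested compounds plus 3 SD, cutoff set per screening run, cut at about 20% in these data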;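 note: peak over basal fluorescence ratio from a 100 s FLIPR kinetic read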
Each line names hits and unclear results; the compound was inactive in the other large screens.

Cc1ccc(S(=O)(=O)NC(C)(C)CSc2nnc(Nc3ccccc3)s2)cc1	none
CC(C)c1ccc(OCC(O)CNC(C)c2ccccc2)cc1 (centres undefined)	TAAR1 agonist 57
CC1(C(=O)NCc2ccc(Cl)c(Cl)c2)Oc2cccnc2NC1=O (centres undefined)	TAAR1 agonist 53.2, V1R ag counter 21.2, OXTR agonist 24.6
O=C(N/N=C/c1cccc(OC(=O)c2cccc(Br)c2)c1)c1cccnc1	TAAR1 antagonist 58 (no result: OXTR potentiate, V1R ag counter, OXTR agonist)
CC1Nc2ncnc(N3CCc4ccccc4C3)c2N(Cc2ccccc2)C1=O (centres undefined)	TAAR1 agonist 38.6 (no result: OXTR potentiate, V1R ag counter, OXTR agonist)
O=C(Nc1cccc(S(=O)(=O)N2CCOCC2)c1)c1cc(S(=O)(=O)N2CCOCC2)c(Cl)cc1Cl	TAAR1 antagonist 76 (no result: OXTR potentiate, V1R ag counter, OXTR agonist)
O=[N+]([O-])c1cc2c(c(CSc3nnc(Nc4ccccc4)s3)c1)OCOC2	TAAR1 antagonist 53
CN1c2ccccc2C(C)(C)C12C=Nc1c(ccc3ccccc13)O2 (centres undefined)	TAAR1 agonist 40.2
CCOc1cccc(C=Nc2cc(C)cc(C)c2O)c1O	none
COc1ccc(N2CC(C(=O)NCc3ccccc3)CC2=O)cc1 (centres undefined)	none
CCOc1cccc(-c2c(C(=O)N/N=C/c3sccc3C)nnn2-c2nonc2N)c1	none
CCc1ccc(NC(=O)C2CCCN2C(=O)NC2CCCCC2)cc1 (centres undefined)	none
Cc1ccc(N(CCC#N)C(=O)COC(=O)c2nc3nc(C)cc(C)n3n2)cc1	none
COC(=O)Cc1csc(NC(=O)CSc2nnc3ccccn23)n1	none
O=C(N/N=C/c1cccnc1)c1ccc(NC(=O)C(c2ccccc2)c2ccccc2)cc1	TAAR1 antagonist 57
CCN(CC)c1ccc2cc(C(C)=O)c(=O)oc2c1	none
CCCCCCCCOC(=O)c1c(CSC(=N)N)n(C)c2cc(Br)c(OC(C)=O)cc12	TAAR1 agonist 90
Cc1ccc(NC(=O)C2CCN(S(=O)(=O)c3ccc4c(c3)NC(=O)C(C)S4)CC2)cc1C (centres undefined)	TAAR1 antagonist 50
CC(C)(C)C(=O)c1sc2nc(-c3cccs3)cc(C(F)(F)F)c2c1N	none
CC1Sc2ccc(S(=O)(=O)CCC(=O)N3CCN(c4cccc(Cl)c4)CC3)cc2NC1=O (centres undefined)	TAAR1 antagonist 50
C[C@H](O)Cc1cn(-c2cc3cc(C#Cc4ccsc4)ccc3oc2=O)nn1	none
c1cc(-c2cc3nc(NCC4CC4)ccn3n2)ccc1OCCN1CCOCC1	none (no result: OXTR potentiate, V1R ag counter, OXTR agonist)
CCN=C1SC(CC(=O)Nc2ccc3c(c2)OCO3)C(=O)N1CC (centres undefined)	TAAR1 antagonist 59
O=C(Nc1ccccc1N1CCOCC1)C1(c2ccc(Cl)cc2)CCC1	TAAR1 agonist 41
O=C(Nc1ccc(S(=O)(=O)N2CCOCC2)cc1)c1cc(-c2cc(Cl)ccc2O)n[nH]1	TAAR1 antagonist 56.0
Cc1ccc(SC(=O)COc2ccccc2C)cc1	none
COc1ccc(-c2csc(NC(=O)c3cccc(N4C(=O)CCC4=O)c3)n2)cc1C	TAAR1 antagonist 48.9
COc1cc(/C=C/C(=O)/C=C(O)/C=C/c2ccc(O)c(OC)c2)ccc1O	TAAR1 antagonist 65.3, TAAR1 agonist 43.9, V1R ag counter 40.9, OXTR agonist 32.8
O=C(C(=O)N1CCN(CCN2CCOCC2)CC1)c1ccccc1	none (no result: OXTR potentiate, V1R ag counter, OXTR agonist)
CCOCCc1nnc(NC(=O)Cc2ccc(Br)cc2)s1	TAAR1 agonist 46
C#CCNC(=O)C[C@@H]1C[C@@]2(C(=O)OC)CCCCC=C2N(Cc2ccc3c(c2)OCO3)C1=O	none (no result: OXTR potentiate, V1R ag counter, OXTR agonist)
O=C(/C=C/c1cccs1)c1ccc(NC(=O)c2cccc(Br)c2)cc1	TAAR1 antagonist 55
NCCSc1c(-c2ccccc2)[nH]c2ccccc12	none
CCOc1ccc(N=C2NC(=O)S/C2=C\c2ccc(N(C)C)cc2)cc1	TAAR1 antagonist 57
CS(=O)(=O)N1CCc2cc(-c3csc(NC(=O)Cc4cccs4)n3)ccc21	TAAR1 antagonist 50
